Measurements pooled from the literature.
Target: TGF-beta receptor type-2 (TGFBR2, Homo sapiens, UniProt P37173)

SMILES	assay	setting	measurement	result
COc1ncccc1-c1cnn2ccc(N3CCN(C(=O)OC(C)C)CC3)nc12	binding, competition with immobilised ligand	1 µM	remaining binding	100%
CC(C)(C)c1cc(C=C(C#N)C#N)cc(Br)c1O	enzyme activity, inhibitor	0.5 µM	remaining activity	93.8%
COc1cc(Nc2ncc(F)c(Nc3ccc4c(n3)NC(=O)C(C)(C)O4)n2)cc(OC)c1OC	binding	10 µM	inhibition	75%
Cn1cncc1[C@](O)(COc1ccc(C#N)cc1-c1ccc(OC(F)(F)F)cc1)c1ccc(C#N)cc1	cell-free assay, competition with immobilised ligand	1 µM	remaining binding	100%
Nc1ncc(-c2nc(N3CCOCC3)nc(N3CCOCC3)n2)c(C(F)F)n1	cell-free assay, competition with immobilised ligand	10 µM	remaining binding	69%
Cc1nn(C)cc1-c1nc2c(N3CCN(Cc4ccc(Cl)cc4)CC3)c(Cl)cnc2[nH]1	binding, competition with immobilised ligand	1 µM	remaining binding	100%
N#CC1(c2ccccn2)CCN(Cc2cc(C(=O)O)c(=O)n3ccccc23)CC1	cell-free assay, competition with immobilised ligand	1 µM	remaining binding	93%
O=c1[nH]c2ccccc2n1C1CCN(Cc2ccc(-c3[nH]c4cc5ncnc5cc4nc3-c3ccccc3)cc2)CC1	cell-free assay	0.5 µM	remaining signal	95.5%
